Structures are written as SMILES.

The species named for experiment [1] is Rattus norvegicus. In words: Inhibition of rat kidney ALR1 at 100 uM using sodium D-glucuronate as substrate incubated for 1 min and measured up to 4 mins using H2O-dissolved compound by spectrophotometric analysis relative to control. Summed up:
(§1)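 ALR1 purified from kidneys of male Wistar rats (8–9 weeks, 200–230 g); reduction of D-glucuronate monitored. Inhibitor dissolved in water. I (%) is inhibition at 100 μM inhibitor. Same enzyme batch throughout. Values are means of two measurements or mean ± SD of at least three.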

In experiment [2] the target is T1, Aldo-keto reductase family 1 member B1 (Rattus norvegicus, UniProt P07943). In words: Inhibition of rat lens ALR2 using D,L-glyceraldehyde as substrate incubated for 1 min and measured up to 4 mins using H2O-dissolved compound by spectrophotometric analysis. Summed up: (§2)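 ALR2 purified from lenses of male Wistar rats (8–9 weeks, 200–230 g); in vitro reduction of D,L-glyceraldehyde (5.0 mM) monitored. Solvent was water or 1% DMSO. Same enzyme batch throughout. IC50 is the mean of two measurements or mean ± SD of at least three.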

For experiment [3], the species on record is Rattus norvegicus. In words: Selectivity index, ratio of IC50 for rat kidney ALR1 using sodium D-glucuronate as substrate incubated for 1 min and measured up to 4 mins using H2O-dissolved compound to IC50 for rat lens ALR2 using D,L-glyceraldehyde as substrate incubated for 1 min and measured up to 4 mins using H2O-dissolved compound. Summed up: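 Selectivity factor computed as IC50(ALR1, rat kidney, D-glucuronate) divided by IC50(ALR2, rat lens, D,L-glyceraldehyde), both measured with compounds in water.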

Experiment [4] in a line: Inhibition of rat kidney ALR1 using sodium D-glucuronate as substrate incubated for 1 min and measured up to 4 mins using H2O-dissolved compound by spectrophotometric analysis. Put shortly:
as §1

For experiment [5], the target named is T1, Aldo-keto reductase family 1 member B1. As to the kind of experiment: Inhibition of rat lens ALR2 using D,L-glyceraldehyde as substrate incubated for 1 min and measured up to 4 mins using 1% DMSO-dissolved compound by spectrophotometric analysis. Summed up: as §2
A short description of experiment [6]: Antioxidant activity assessed as DPPH radical scavenging activity by measuring reduction in absorbance at 200 uM after 30 mins (reference value: 0.013 +/- 0.012). The experiment is classed as functional. Put shortly:
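Stable DPPH radical, 50 μM in ethanol, incubated without (blank) or with test compound at 200 μM; absorbance decline at 518 nm read after the initial 30-min interval. Mean ± SD of at least three measurements.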

Experiment [7] concerns the target Aldo-keto reductase family 1 member B1 (Rattus norvegicus) (UniProt P07943). In words: Inhibition of ALR2 in rat lens assessed as reduction in sorbitol accumulation preincubated for 30 mins followed by D-glucose addition and measured after 3 hrs by resazurin based fluorescence analysis. Summed up:
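Isolated eye lenses from female Wistar rats (9–10 weeks, 210–250 g) incubated with 50 mM glucose, alongside glucose-free and glucose-only controls. Inhibitor at 1, 10, 50 and 100 μM; lens sorbitol measured. Mean ± SEM of at least five independent incubations.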

Experiment [8] has as its target Aldo-keto reductase family 1 member B1 (Homo sapiens, UniProt P15121). As to the kind of experiment: Inhibition of human AKR1B1 expressed in Escherichia coli using D,L-glyceraldehyde as substrate incubated for 1 min and measured up to 4 mins using by spectrophotometric analysis.
Experiment [9] addresses Aldo-keto reductase family 1 member B10 (Homo sapiens, UniProt O60218). As to the kind of experiment: Inhibition of human AKR1B10 using D,L-glyceraldehyde as substrate incubated for 1 min and measured up to 4 mins using by spectrophotometric analysis. Summed up:
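Human recombinant AKR1B10 at 10 μg/mL protein with 5 mM DL-glyceraldehyde substrate and 0.12 mM NADPH cofactor. Run without DMSO. IC50 is mean ± SD of at least three measurements.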

The target in experiment [10] is T2, Sorbitol dehydrogenase (Ovis aries) (UniProt P07846).
T2 sequence (whole entry): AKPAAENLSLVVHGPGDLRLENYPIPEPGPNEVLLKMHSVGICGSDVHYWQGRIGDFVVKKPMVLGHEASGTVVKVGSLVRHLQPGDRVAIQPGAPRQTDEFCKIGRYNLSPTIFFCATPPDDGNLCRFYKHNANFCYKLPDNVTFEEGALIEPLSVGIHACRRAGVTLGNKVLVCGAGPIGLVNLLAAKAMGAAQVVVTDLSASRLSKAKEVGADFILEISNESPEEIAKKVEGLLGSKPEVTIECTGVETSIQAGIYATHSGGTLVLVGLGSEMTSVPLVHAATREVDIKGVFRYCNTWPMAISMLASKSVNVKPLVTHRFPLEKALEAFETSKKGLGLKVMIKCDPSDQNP
In words: Inhibition of sheep liver sorbitol dehydrogenase at 100 uM using sorbitol as substrate measured for 4 mins in presence of NAD+ by spectrophotometric analysis relative to control.

For the next experiment, the species on record is Homo sapiens. In words: Selectivity index, ratio of IC50 for human AKR1B10 to IC50 for human AKR1B1 expressed in Escherichia coli. Summed up: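 Ratio of IC50s against recombinant human AKR1B10 and AKR1B1, each measured without DMSO as inhibition of DL-glyceraldehyde reduction. AKR1B10 used 5 mM substrate, 0.12 mM nicotinamide adenine dinucleotide phosphate cofactor and 10 μg/mL protein. AKR1B1 used the rat-lens ALR2 assay conditions at 5 μg/mL protein. IC50s are mean ± SD of at least three measurements.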

Experiment [11] concerns the target T1, Aldo-keto reductase family 1 member B1. In words: Inhibition of rat lens ALR2 using 4-hydroxynonenal as substrate incubated for 1 min and measured up to 4 mins by spectrophotometric analysis. Put shortly: (§3)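 Rat lens ALR2 with methylglyoxal (0.5 mM), 4-hydroxynonenal (0.5 mM) or GS-HNE (1.0 mM). IC50 is mean ± SD of at least three measurements.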
Experiment [12] has the same target. As to the kind of experiment: Inhibition of rat lens ALR2 using methylglyoxal as substrate incubated for 1 min and measured up to 4 mins by spectrophotometric analysis. Put shortly: as §3
For experiment [13] the target is unchanged. As to the kind of experiment: Inhibition of rat lens ALR2 using 4-hydroxynonenal glutathione as substrate incubated for 1 min and measured up to 4 mins by spectrophotometric analysis. Put shortly: as §3

Aldo-keto reductase family 1 member B10, sequence (O60218 whole entry): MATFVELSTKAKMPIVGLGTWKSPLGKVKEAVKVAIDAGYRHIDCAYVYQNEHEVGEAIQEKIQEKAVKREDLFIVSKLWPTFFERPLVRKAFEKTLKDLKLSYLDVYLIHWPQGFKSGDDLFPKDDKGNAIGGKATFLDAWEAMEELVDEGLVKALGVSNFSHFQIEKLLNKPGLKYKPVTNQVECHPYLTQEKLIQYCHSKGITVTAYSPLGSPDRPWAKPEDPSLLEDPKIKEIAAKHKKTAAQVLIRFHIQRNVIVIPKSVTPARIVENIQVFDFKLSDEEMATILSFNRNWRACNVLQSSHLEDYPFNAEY

Consider `O=C(O)Cn1c2ccccc2c2nn(Cc3ccccc3)c(=O)nc21`, for which the inhibition in the experiment filed under Rattus norvegicus [1] was determined as 37.8%. Also, the IC50 was 0.434 µM in [2], more than 100 µM in experiment [4] and 0.787 µM in [5]. Moreover, the Ratio IC50 in the experiment listed under Rattus norvegicus [3] is more than 230.

With `COCn1nc2c3ccccc3n(CC(=O)O)c2nc1=O`, the Reduction in absorbance at 518 nm (DPPH) in [6] was 0.042. This compound came in with an inhibition in the experiment listed under Rattus norvegicus [1] of 13.4%. The IC50 was 0.085 µM in experiment [2], more than 100 µM in experiment [4] and 0.118 µM in experiment [5]. The Ratio IC50 in the experiment filed under Rattus norvegicus [3] is more than 1180.

For `O=C(O)Cn1nc2c3ccccc3n(CC(=O)O)c2nc1=O`, the half-inhibitory concentration (IC50) was 0.12 µM in [2], 20.2 µM in [4] and 0.233 µM in experiment [5]. For the same compound, the Ratio IC50 in the experiment listed under Rattus norvegicus [3] was determined as 168.

Turning to `O=C(O)Cn1c2ccccc2c2n[nH]c(=O)nc21`, in experiment [6], the Reduction in absorbance at 518 nm (DPPH) was found to be 0.057. The inhibition in the experiment listed under Rattus norvegicus [1] was 24%; in experiment [7] it was “Dose-dependent effect”; in [10], 0.9%. The 50% inhibitory concentration (IC50) in [2] is 0.042 µM; in experiment [8] it was 0.066 µM; in experiment [9], 56.2 µM; in experiment [11] it was 0.216 µM; in [12] it was 0.04 µM; in [4], more than 100 µM. The IC50 stood at 0.292 µM in [13] and 0.051 µM in experiment [5]. Further, the Ratio IC50 is more than 2380 in the experiment listed under Rattus norvegicus [3] and more than 850 in the experiment filed under Homo sapiens.

Take `O=C(O)Cn1c2ccccc2c2nnc(S)nc21`: the Reduction in absorbance at 518 nm (DPPH) in experiment [6] was determined as 0.219. In experiment [4], this compound displayed an IC50 of 35 µM.

For `COc1ccc2[nH]cc(CCNC(C)=O)c2c1`, the Reduction in absorbance at 518 nm (DPPH) in [6] is 0.022.

The record behind these values is ChEMBL document CHEMBL4376851 (J Med Chem, 2020).
